Shown are actives, neighbours in structure and some others; about 2.3% of the full set was active somewhere.
PP5 inh = blocks human protein phosphatase 5 activity. P53041. purified PP5c, OMFP substrate fluorescence. inhibition, % at 6.7 µM. 320,000 tested, 0.18% active;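 active = inhibition above the campaign's mean inhibition across all tested compounds plus 3 SD, cut at about 9.5% in these data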;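 note: 0% = DMSO only and 100% = 100 µM cantharidin control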
Fh CTSL1 inh = cathepsin L1 inhibition, PFM18AAP counter-screen. recombinant F. hepatica cathepsin L1, Z-Leu-Arg-MCA fluorescence. inhibition, % at 5.96 µM. 300,000 tested, 0.49% active. AID 1906;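 active = inhibition above the mean of all tested compounds plus 3 SD, set per screening campaign, cut at about 17% in these data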;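 note: 0% = plate median of test compound wells and 100% = 1 µM Z-Phe-Ala-diazomethylketone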
PP1 inh = counter-screen for PP5 inhibitors: inhibitors of human PP1-alpha. P62136. purified PP1alpha, OMFP fluorescence. inhibition, % at 6.7 µM. 320,000 tested, 0.9% active. AID 2235;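 active = inhibition above the mean inhibition of all tested compounds plus 3 SD, computed separately for each screening campaign, cut at about 15% in these data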
Target sequence (P62136 whole entry, looked up): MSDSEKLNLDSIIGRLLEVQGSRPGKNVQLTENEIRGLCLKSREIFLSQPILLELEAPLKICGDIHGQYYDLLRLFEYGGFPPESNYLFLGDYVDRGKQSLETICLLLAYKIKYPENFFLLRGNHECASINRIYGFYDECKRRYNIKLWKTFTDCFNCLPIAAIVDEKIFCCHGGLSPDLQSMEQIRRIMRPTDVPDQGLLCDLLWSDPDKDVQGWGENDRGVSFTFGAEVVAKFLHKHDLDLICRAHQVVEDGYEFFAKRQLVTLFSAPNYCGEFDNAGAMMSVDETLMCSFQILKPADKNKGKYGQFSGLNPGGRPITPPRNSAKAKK
UCH37 DUB inh = blocks the human deubiquitinase UCH37. inhibition, % (concentration not given with the values). 330,000 tested, 0.33% active. AID 588478. purified proteasome/UCH37, Ub-AMC cleavage fluorescence;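 active = mean inhibition over replicate wells above about 20%, limit read from the data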;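 note: 0% = compound-free wells with enzyme and 100% = wells lacking proteasome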
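assay system = human UCH37 enzyme supplied as purified proteasome complex | amount = proteasome at 0.15 nM in the dispensed enzyme solution | schedule = 30 min compound-proteasome preincubation then 25 min substrate reaction, room temperature | measured by = fluorescence, ex 355 nm, em 460 nm | benchmarks = no-proteasome wells (full inhibition) and compound-free wells (no inhibition)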
PREPL inh = human PREPL enzyme inhibition; Q4J6C6; recombinant PREPL, fluorescence polarization activity-based probe; inhibition, % at 5.96 µM; 320,000 tested, 0.68% active; AID 2751; in the data active = inhibition above about 43%;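 note: 0% = enzyme with DMSO and 100% = wells lacking enzyme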
UBC13 polyUb = inhibitors of human UBC13 polyubiquitin chain formation | P61088 | inhibition, % at 20 µM | 330,000 tested, 0.47% active | TR-FRET; in the data active = inhibition above about 45%, passing the limit was not always enough
Target sequence (P61088 whole entry, looked up): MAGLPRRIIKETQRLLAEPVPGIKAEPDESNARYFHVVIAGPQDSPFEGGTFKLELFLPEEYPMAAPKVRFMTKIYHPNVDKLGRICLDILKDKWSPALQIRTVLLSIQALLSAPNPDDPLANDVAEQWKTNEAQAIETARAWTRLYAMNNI
PP5 conf = PP5 (human) inhibition, confirmation. shares compounds with PP5 inh. Purified PP5, fluorogenic phosphatase substrate, fluorescence. inhibition, % at 6.7 µM. 460 tested, 22% active. AID 2331; in the data active = inhibition above about 9.5%
PP1 inh counter = counter-screen for PP5 inhibitors: human PP1 phosphatase inhibition. 460 tested, 4% active. inhibition, % at 6.7 µM. shares compounds with PP5 inh. PP1 enzyme, fluorescent phosphatase substrate; in the data active = inhibition above about 16%
The depositor's hits bear a star; / = not tested or not shown.

SMILES	PP5 inh	Fh CTSL1 inh	PP1 inh	UCH37 DUB inh	PREPL inh	UBC13 polyUb	PP5 conf	PP1 inh counter
CCCn1c(SCC(=O)NC2CCCC2)nnc1-c1ccccn1	11*	-4	-6	1	-3	6	-3	-4
CCc1ccc(C(=O)NNC(=S)Nc2ccc(S(N)(=O)=O)cc2)s1	14*	-1	-1	/	3	0	-2	1
CON=CC(=NNc1cc(OC)cc(OC)c1)C(=O)c1ccccc1	/	/	/	2	/	/	/	/
Cc1cc(C)n2nc(SCC(=O)NN=Cc3cccc(Br)c3)nc2n1	/	/	/	5	/	/	/	/
CCOc1ccc(N(CC(=O)Nc2c(C)cccc2C)S(=O)(=O)c2c(C)[nH]c(=O)[nH]c2=O)cc1	12*	0	-8	5	4	-10	-7	-6
O=C(C(=NO)n1cncn1)c1ccccc1Cl	/	/	/	4	/	/	/	/
Cc1cc(N2C(=O)C(O)=C(C(=O)c3ccco3)C2c2cccc(Cl)c2)no1 (stereo not given)	-2	6	8	7	13	-5	/	/
Cc1nn(Cc2c(F)c(F)c(F)c(F)c2F)c(C)c1NC(=O)c1ccc(COc2ccc(Cl)cc2Cl)o1	10*	17*	10	5	4	0	3	2
Cc1cc(C)c(S(=O)(=O)NN=Cc2ccc([N+](=O)[O-])o2)c(C)c1	/	/	/	3	/	/	/	/
COc1ccc(C=NNC(=O)CSCC(=O)Nc2ccccc2)cc1OC	/	/	/	4	/	/	/	/
CCCCCNC(=O)CC1Nc2c3ccccc3nc(=S)n2C1=O (stereo not given)	9.9*	-3	-2	3	-9	9	-5	-4
Cc1ccc(S(=O)(=O)N2CCN(S(=O)(=O)c3ccc(C)cc3)C2c2ccccc2)cc1	2	-1	0	2	-12	9	/	/
C=CCOc1ccccc1C=NNC(=O)c1ccc(Cl)cc1Cl	/	/	/	0	/	/	/	/
Cc1cc(N2C(=O)C(O)=C(C(=O)c3cccs3)C2c2cccc(Br)c2)no1 (stereo not given)	-1	-2	5	9	-10	-12	/	/
Cc1nn(Cc2ccc(Cl)cc2Cl)c(C)c1NC(=O)c1ccc(COc2cc(Cl)ccc2Cl)o1	3	2	12	3	-8	-12	/	/
O=C(NCCc1ccccc1)c1ccccc1F	2	-1	-5	2	-8	4	/	/
CCNC(=S)NS(=O)(=O)c1ccc(CC)cc1	10.0*	-2	-1	1	7	5	-3	-2
COc1ccc(-c2cn(-c3ccc(Cl)cc3)c3[n+]2CCCCC3)cc1	19*	0	3	4	10	-3	-2	-3
CCOc1ccc(C(=O)/C=C/c2cn(CN3CCN(C)CC3)c3ccccc23)cc1	11*	5	7	-14	20	22	0	-1
O=C(Nc1ccn(Cc2c(F)c(F)cc(F)c2F)n1)c1ccc(COc2ccc(Cl)cc2Cl)o1	9.8*	2	7	5	-45	-1	1	2
O=C(ON=C1CCN(c2ccc([N+](=O)[O-])cc2)CC1)c1ccccc1	9.7*	0	2	5	19	2	-3	-1
O=C(O)c1cccc(N2C(=O)c3ccc(C(=O)c4cccc([N+](=O)[O-])c4)cc3C2=O)c1	1	-7	-6	1	-11	0	/	/
CC(C)C(=O)Nc1nnc(SCC(=O)Nc2ccc3c(c2)OCCO3)s1	13*	-6	-10	4	-3	-20	-5	-2
CCOc1ccc(N(CC(=O)Nc2cccc(C)c2C)S(=O)(=O)c2c(C)[nH]c(=O)[nH]c2=O)cc1	2	5	-1	0	22	-1	/	/
Cc1cc(N2C(=O)C(O)=C(C(=O)c3cc4ccccc4o3)C2c2cccc(Cl)c2)no1 (stereo not given)	-1	-2	27*	/	8	-9	/	/
SMILES	PP5 inh	Fh CTSL1 inh	PP1 inh	UCH37 DUB inh	PREPL inh	UBC13 polyUb	PP5 conf	PP1 inh counter
O=C(Nc1ccc(OCC(F)(F)C(F)F)c(C(F)(F)F)c1)c1ccccc1	9	2	7	2	-4	7	/	/
O=C(NC1CCCCC1)N1CCC(n2c(=O)[nH]c3ccccc32)CC1	19*	-3	11	2	-9	3	-2	-1
CCC(C)=NNc1nc(-c2cc3cc(OC)ccc3oc2=O)cs1	/	/	/	-21	/	/	/	/
COc1ccc(C(=O)ON=C2CCN(c3ccc([N+](=O)[O-])cc3)CC2)cc1	4	1	-2	7	25	-8	/	/
CC(=O)C1=C(C)N=c2sc(=Cc3ccc4c(c3)OCO4)c(=O)n2C1c1ccc(N(C)C)cc1 (stereo not given)	/	/	/	5	/	/	/	/
Cc1ccc2c(Cl)c(C(=O)NCc3cccnc3)sc2c1	11*	4	0	1	6	-14	-4	-1
Cc1cc(N2C(=O)C(O)=C(C(=O)c3cc4ccccc4o3)C2c2ccc(Br)cc2)no1 (stereo not given)	2	2	26*	/	43	-14	/	/
CCNC(=S)NS(=O)(=O)c1ccc(C)cc1	1	-5	-1	-2	-1	3	/	/
O=C(NCCCCc1ccccc1)c1ccccc1F	12*	-5	-1	2	-10	1	-1	-2
CCOC(=O)N1CCC2(CC1)NCCc1c2[nH]c2ccccc12	12*	2	-1	2	15	-6	-9	-6
O=C(Nc1ccc(OCC(F)(F)C(F)F)c(C(F)(F)F)c1)c1ccccc1O	11*	5	2	-11	3	-5	6	5
COc1ccc(C2N(S(=O)(=O)c3ccccc3)CCN2S(=O)(=O)c2ccc(C)cc2)cc1 (stereo not given)	10*	-4	1	4	10	0	1	2
COc1cccc(C=Nn2nnnc2N)c1OCC#N	/	/	/	-14	/	/	/	/
CCCCNC(=O)CC1Nc2ccccc2NC1=O (stereo not given)	0	8	-4	-15	-1	4	/	/
CC(C)CC(=O)NNC(=S)Nc1ccc(S(N)(=O)=O)cc1	4	-1	5	3	-6	5	/	/
Cc1cc(N2C(=O)C(O)=C(C(=O)c3cc4ccccc4o3)C2c2ccc(Cl)cc2)no1 (stereo not given)	4	5	29*	/	33	-16	/	/
CC(=O)N(CN1C(=O)c2ccc([N+](=O)[O-])cc2C1=O)c1cccc(C(=O)O)c1	23*	0	0	-1	-1	-1	-2	-4
CC(C)NC(=O)c1ccccc1NC(=O)CCc1ccccc1	10*	0	4	2	-1	1	-2	-3
Cc1ccc(C=NNC(=O)c2cc3ccccc3cc2O)o1	/	/	/	5	/	/	/	/
O=C(Nc1ccccc1)N1CCC(n2c(=O)[nH]c3ccccc32)CC1	0	7	-3	3	-13	4	/	/

High-throughput results from PubChem.
